Compound activity as filed in PubChem.
This is a sample that favours compounds with a hit; in the whole collection about 1.5% have one here.
CXCR6 inh: blocks human CXCR6 beta-arrestin recruitment; inhibition, % at 20 µM; O00574; CHO-K1 PathHunter CXCR6 beta-arrestin, luminescence; 360,000 compounds, 0.36% hits; AID 602244; in the data active = inhibition above about 34%, passing the limit was not always enough;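 also: antagonist mode with CXCL16 agonist at 10 nM final; 0% = 10 nM CXCL16 with DMSO and 100% = unstimulated wells without agonist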
CCR6 antag: CCR6 (human) receptor antagonism; P51684; CHO-K1 CCR6 PathHunter beta-arrestin, luminescence, CCL20-stimulated; inhibition, % at 20 µM; 340,000 compounds, 0.49% hits;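 active = compounds whose inhibition of the agonist-driven luminescence signal at 20 µM reaches about 50%, limit read from the data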;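 also: cells stimulated with CCL20 at 14 nM final; plate controls were DMSO with CCL20 for no effect and DMSO without agonist for full effect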
APJ ag: agonists of human APJ apelin receptor; P35414; CHO-K1 APJ PathHunter beta-arrestin, luminescence; 0% DMSO wells, 100% apelin; activation, % at 20 µM; 330,000 compounds, 0.11% hits; AID 2520;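 active = activation more than six SD over the plate average, tested at 20 µM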;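 also: 0% = DMSO alone and 100% = apelin-13 at 10 nM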
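Material: CHO-K1 APJ beta-arrestin complementation cell line; Input: cell density 1000 per well; Incubation: compound stimulation 90 min at 25 °C, detection 60 min; Signal: luminescence from split beta-galactosidase complementation, Galacton Star/Emerald II substrate; Controls: DMSO-only wells as negative, 10 nM Apelin-13 as positive control.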
APJ antag: APJ receptor antagonism; P35414; CHO-K1 APJ beta-arrestin complementation, luminescence; inhibition, % at 20 µM; 330,000 compounds, 0.32% hits;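 active = inhibition above about 40% at 20 µM, limit read from the data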;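 also: cells challenged with 10 nM apelin-13 agonist together with compound; plate controls were apelin-13 plus DMSO wells for no effect and DMSO wells lacking apelin-13 for full effect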
EBI2 block: blocks human EBI2 receptor beta-arrestin signaling; AID 651636; 360,000 compounds, 0.81% hits; P32249; EBI2 beta-arrestin recruitment, luminescence, 7a,25-OHC stimulated; inhibition, % at 5 µM; in the data active = inhibition above about 38%;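 also: enzyme fragment complementation signal reports receptor beta-arrestin coupling in cells; 0% = agonist plus DMSO wells and 100% = wells without agonist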
Target sequence (P32249 whole entry, looked up, the tested form may be a part): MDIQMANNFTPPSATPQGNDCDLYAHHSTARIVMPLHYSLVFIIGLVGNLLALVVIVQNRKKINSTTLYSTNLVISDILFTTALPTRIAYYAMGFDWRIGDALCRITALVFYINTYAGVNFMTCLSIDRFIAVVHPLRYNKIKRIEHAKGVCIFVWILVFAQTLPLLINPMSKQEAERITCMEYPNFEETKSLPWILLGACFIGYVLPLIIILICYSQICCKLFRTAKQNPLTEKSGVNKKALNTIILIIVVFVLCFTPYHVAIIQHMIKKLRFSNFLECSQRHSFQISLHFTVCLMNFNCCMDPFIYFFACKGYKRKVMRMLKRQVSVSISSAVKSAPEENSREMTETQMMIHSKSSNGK
APJ antag confirm: confirmation of human APJ apelin receptor antagonists; shares compounds with APJ antag; APJ beta-arrestin recruitment, luminescence, antagonist mode; inhibition, % at 20 µM; 950 compounds, 66% hits; AID 2766; in the data active = inhibition above about 50%
The depositor's hits bear a star; / = no result given.

SMILES	CXCR6 inh	CCR6 antag	APJ ag	APJ antag	EBI2 block	APJ antag confirm
CCNC(=O)C1(C)CCN(C(=O)c2ccc3ccccc3c2)C1 (stereo not given)	1	/	/	/	10	/
CC1(C(=O)NS(=O)(=O)c2ccc(F)cc2F)CCN1C(=O)c1ccccc1CCc1ccccc1 (stereo not given)	-8	/	/	/	7	/
Cc1ccc2cccc(NS(=O)(=O)c3ccccc3)c2n1	/	39	-20	63*	/	57*
CN1C(=O)/C(=C/c2ccc(O)c([N+](=O)[O-])c2)N(C)C1=S	43*	57*	-8	46*	3	85*
O=C1Nc2ccccc2C1=Nc1ccc(F)cc1	34	68*	-14	49*	10	119*
CCOc1cc(/C=N/N=C/c2ccc(O)c(OCC)c2)ccc1O	-2	8	-4	23	3	/
COCCNC(=S)N/N=C(\C)c1ccc(Cl)c(Cl)c1Cl	27	38	-4	43*	13	36
Cc1ccc(C(=O)NCC(=O)OCC(=O)c2ccc(C)c([N+](=O)[O-])c2)cc1	17	40	-4	55*	5	60*
CCN1C(=O)CS/C1=N\S(=O)(=O)c1ccc(Cl)cc1	-2	13	-6	-8	-1	/
COC(=O)N/N=C/c1ccc(-c2cccc(Cl)c2)o1	-2	-2	-1	-20	-4	/
CCOc1cc(/C=C2/SC(=S)N(Cc3ccccc3)C2=O)ccc1O	43*	54*	-8	46*	24	87*
CC1(O)CC(c2ccc(Cl)cc2)=NN1C(=O)c1ccc([N+](=O)[O-])cc1 (stereo not given)	17	68*	-8	41*	20	70*
O=C(NC(=S)Nc1cccc(Cl)c1N1CCCCC1)c1ccc2c(c1)OCCO2	10	28	1	44*	20	38
O=C(CNc1cccc(Cl)c1)c1ccc(Cl)cc1	41*	47	-16	73*	25	91*
COC(=O)c1ccc2c(c1)C(C)(C)C(/C=C/c1ccc(O)cc1)=[N+]2C	74*	91*	-2	70*	0	129*
CCn1c(SCC(=O)NNC(=O)c2ccc(C)cc2)nnc1-c1ccncc1	-5	-10	-4	-30	-2	/
CCCCNC(=O)C[C@@H]1C[C@@]2(C(=O)OC)CC(C)(C)CC=C2N(Cc2ccc3c(c2)OCO3)C1=O	/	/	/	/	11	/
N#CC(C#N)=CC1=C2OC(c3ccccc3)=CC(c3ccccc3)=C2CCC1	28	32	-8	41*	6	59*
CNC[C@H](CC1CCCCC1)NC[C@H](Cc1ccccc1)NCCC12CC3CC(CC(C3)C1)C2	36	/	-3	44*	7	39
COc1cc(NC(=O)c2ccc(-c3cccnc3)c3ccoc23)cc(OC)c1OC	-5	/	/	/	-2	/
COc1cc([N+](=O)[O-])ccc1NC(=S)NNC(=O)CCC(=O)Nc1ccccc1Cl	31	34	-14	45*	7	51*
O=C(CSc1ccccc1)N1CCN(S(=O)(=O)c2ccccc2F)CC1	-4	15	0	16	24	/
C[C@H]1CN([C@@H](C)CO)C(=O)CCCn2nncc2CO[C@H]1CN(C)S(=O)(=O)c1cccc(F)c1	0	/	/	/	-6	/
CC(=O)Nc1ccc(Nc2ncnc3ccccc23)cc1	/	/	-2	43*	/	9
COc1ccc(-n2c(C)ccc2-c2ccccc2)cn1	7	18	-1	79*	-4	12
SMILES	CXCR6 inh	CCR6 antag	APJ ag	APJ antag	EBI2 block	APJ antag confirm
COc1ccccc1N(C(=O)CCl)c1cn(C(C)=O)c2ccccc12	2	8	-3	19	-8	/
N#C/C(=N/Nc1ccccc1[N+](=O)[O-])C(N)=S	18	36	-9	40*	-3	105*
NC(=S)n1[nH]c(-c2ccc([N+](=O)[O-])cc2)c(N=Nc2ccc(Cl)cc2)c1=O	24	45	/	/	26	/
CCOC(=O)c1cnn(-c2nc(-c3ccccc3)cs2)c1C(F)(F)F	/	-7	-3	-3	/	/
CCOc1cc2[nH]c(=S)n(CCCOC)c(=O)c2cc1OCC	5	-1	-2	-21	11	/
CN1CCN(c2cc(-c3ccc4ccccc4c3)nc3ccnn23)CC1	4	/	/	/	-4	/
Cc1cc(C)n(-c2nc(SCCN(C)C)c3c4c(sc3n2)CCCC4)n1	2	19	-11	49*	-8	38
C=C(C)Cn1c2ccc(NC(=O)NCc3ccc(F)cc3)cc2c(=O)n1C	-13	/	/	/	-11	/
COC(=O)c1ccccc1-c1ccc(/C=N/NC(=O)c2cc3ccccc3o2)o1	-2	3	1	-10	4	/
CC(C)Nc1nc(Nc2ccc(C(N)=O)cc2)c2sccc2n1	0	/	/	/	-5	/
CCOC(=O)c1c(C)nc2sc(C(=O)Nc3ccccc3)c(N)c2c1-c1ccc(OC)cc1	10	-3	-7	41*	37	23
C=CCSC(=S)Nc1c(C)n(C)n(-c2ccccc2)c1=O	4	18	-2	47*	-7	21
O=C(CCC(=O)OCC(=O)c1cccc([N+](=O)[O-])c1)NC1CCCCC1	24	58*	-15	43*	5	99*
CCN(C(=O)COC(=O)c1cccnc1SC)C1CCS(=O)(=O)C1 (stereo not given)	-9	-3	-3	45*	-16	33
COc1cccc(N2CC(C)Cn3c2nc2c3c(=O)[nH]c(=O)n2C)c1 (stereo not given)	44*	41	-6	46*	17	79*
CC(O)(c1cccnc1)c1nc(-c2cccc(C(F)(F)F)c2)cs1 (stereo not given)	-3	/	/	/	17	/
Cc1cc(C)c2ccc(N)nc2c1O	49*	62*	-9	51*	-31	59*
CC(NC(=O)COC(=O)CC(c1ccccc1)c1ccccc1)c1ccccc1 (stereo not given)	4	22	-3	-3	7	/
O=S(=O)(O)c1cccc(N=Nc2c(O)ccc3ccccc23)c1	28	43	-5	49*	0	58*
Cc1ccc(C(=O)Nc2cccc(C(O)c3ccccc3)c2)cc1 (stereo not given)	5	2	1	0	-2	/
CSc1ncccc1C(=O)OCC(=O)c1ccc(S(=O)(=O)N2CCCCC2)cc1	37	34	-17	46*	21	30
Cc1ccc(S(=O)(=O)Nc2ccc3cc([N+](=O)[O-])ccc3c2[N+](=O)[O-])cc1	19	44	/	/	13	/
NC(=O)c1ccccc1NCC(=O)c1ccc(F)cc1	27	99*	-15	82*	3	140*
CC(=NNc1nc2ccccc2o1)c1cc2ccccc2cn1	-6	-16	/	/	1	/
